From ChEMBL document CHEMBL1667774, “Synthesis and evaluation of a class of new coumarin triazole derivatives as potential antimicrobial agents” (2011) come the findings set out here.

In experiment [1] the test system is Staphylococcus aureus. The experiment in a line: Antimicrobial activity against Staphylococcus aureus ATCC 25923 by twofold broth dilution method. Type of experiment: functional. The method, boiled down:
(§1)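 Two-fold broth dilution in 96-well micro-test plates, following NCCLS recommendations. Enoxacin and Chloromycin served as positive controls for bacteria, and Fluconazole for fungi. The read-out is the MIC in µg/mL.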

The subject of the next experiment is Salmonella typhi. In words: Antimicrobial activity against Salmonella typhi ATCC 9484 by twofold broth dilution method. The note with it: Salmonella enterica. Type of experiment: functional, Salmonella enterica subsp. enterica serovar Typhi. An outline of the steps:
(§2)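 Antibacterial MIC, determined by two-fold serial broth dilution following the NCCLS-recommended method. Clinical antimicrobial drugs were run alongside as positive controls.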

Another experiment deals with Saccharomyces cerevisiae. The experiment in a line: Antifungal activity against Saccharomyces cerevisiae ATCC 9763 by twofold broth dilution method. The format is functional. An outline of the steps: as §1
The next experiment has as its system Proteus vulgaris. The experiment in a line: Antimicrobial activity against Proteus vulgaris ATCC 6896 by twofold broth dilution method. Type of experiment: functional. The method, boiled down: as §1
Another experiment concerns Micrococcus luteus. The experiment in a line: Antimicrobial activity against Micrococcus luteus ATCC 4698 by twofold broth dilution method. The format is functional. The method, boiled down: as §1
Another experiment concerns Shigella dysenteriae. The experiment in a line: Antimicrobial activity against Shigella dysenteriae ATCC 49550 by twofold broth dilution method. The format is functional. An outline of the steps:
as §2

The test system of another experiment is Aspergillus fumigatus. The experiment in a line: Antifungal activity against Aspergillus fumigatus ATCC 96918 by twofold broth dilution method. The format is functional. The method, boiled down: as §1
For another experiment, the system named is Escherichia coli. In words: Antimicrobial activity against Escherichia coli ATCC 25922 by twofold broth dilution method. The format is functional. An outline of the steps: as §1
Another experiment deals with Candida albicans. In words: Antifungal activity against Candida albicans ATCC 76615 by twofold broth dilution method. The format is functional. An outline of the steps: as §1
In the next experiment the test system is Bacillus subtilis. In words: Antimicrobial activity against Bacillus subtilis ATCC 6633 by twofold broth dilution method. The format is functional. The method, boiled down: as §1
The subject of experiment [2] is Staphylococcus aureus. In words: Antimicrobial activity against methicillin-resistant Staphylococcus aureus N 315 by twofold broth dilution method. Type of experiment: functional. The method, boiled down: as §2

Converted amounts (≈) assume the structure as drawn.

Turning to `Cc1cc(=O)oc2cc(OCCCCCn3cncn3)ccc12`, the MIC in the experiment with Staphylococcus aureus [1] was 4 µg/mL (≈ 12.8 µM); with Salmonella typhi, 16 µg/mL (≈ 51.1 µM); in the experiment on Saccharomyces cerevisiae it was 16 µg/mL (≈ 51.1 µM); with Proteus vulgaris, 32 µg/mL (≈ 102 µM); with Micrococcus luteus it was 8 µg/mL (≈ 25.5 µM); against Shigella dysenteriae, 32 µg/mL (≈ 102 µM). Besides, the MIC against Aspergillus fumigatus stood at 16 µg/mL (≈ 51.1 µM); in the experiment with Escherichia coli, 32 µg/mL (≈ 102 µM); in the experiment on Candida albicans, 8 µg/mL (≈ 25.5 µM); in the experiment on Bacillus subtilis, 4 µg/mL (≈ 12.8 µM); against Staphylococcus aureus [2] it was 16 µg/mL (≈ 51.1 µM).

As to `Cc1cc(=O)oc2cc(OCCCCn3cncn3)ccc12`, the MIC was 2 µg/mL (≈ 6.68 µM) in the experiment on Staphylococcus aureus [1]; 16 µg/mL (≈ 53.5 µM) with Salmonella typhi; 4 µg/mL (≈ 13.4 µM) with Saccharomyces cerevisiae; 16 µg/mL (≈ 53.5 µM) in the experiment on Proteus vulgaris; 4 µg/mL (≈ 13.4 µM) against Micrococcus luteus; 16 µg/mL (≈ 53.5 µM) in the experiment on Shigella dysenteriae. The MIC against Aspergillus fumigatus stood at 16 µg/mL (≈ 53.5 µM); in the experiment on Escherichia coli, 8 µg/mL (≈ 26.7 µM); against Candida albicans it was 2 µg/mL (≈ 6.68 µM); in the experiment on Bacillus subtilis it was 2 µg/mL (≈ 6.68 µM); against Staphylococcus aureus [2], 8 µg/mL (≈ 26.7 µM).

For the compound `Cc1cc(=O)oc2cc(OCCCCCOc3ccc4c(C)cc(=O)oc4c3)ccc12`, the MIC turned out to be 128 µg/mL (≈ 304 µM) against Staphylococcus aureus [1]; 512 µg/mL (≈ 1220 µM) against Salmonella typhi; 256 µg/mL (≈ 609 µM) against Saccharomyces cerevisiae; 512 µg/mL (≈ 1220 µM) in the experiment on Proteus vulgaris; 128 µg/mL (≈ 304 µM) in the experiment on Micrococcus luteus; 512 µg/mL (≈ 1220 µM) in the experiment on Shigella dysenteriae. Also, the minimum inhibitory concentration (MIC) was found to be 512 µg/mL (≈ 1220 µM) in the experiment with Aspergillus fumigatus; 256 µg/mL (≈ 609 µM) with Escherichia coli; 512 µg/mL (≈ 1220 µM) against Candida albicans; 256 µg/mL (≈ 609 µM) against Bacillus subtilis; 256 µg/mL (≈ 609 µM) against Staphylococcus aureus [2].

On to `Cc1cc(=O)oc2cc(OCc3ccc(Cn4cncn4)cc3)cc(OCc3ccc(Cn4cncn4)cc3)c12`, for which the MIC with Staphylococcus aureus [1] stood at 32 µg/mL (≈ 59.9 µM); against Salmonella typhi, 32 µg/mL (≈ 59.9 µM); against Saccharomyces cerevisiae it was 32 µg/mL (≈ 59.9 µM); against Proteus vulgaris it was 32 µg/mL (≈ 59.9 µM); with Micrococcus luteus, 64 µg/mL (≈ 120 µM); with Shigella dysenteriae it was 64 µg/mL (≈ 120 µM). Besides, the MIC against Aspergillus fumigatus was found to be 64 µg/mL (≈ 120 µM); against Escherichia coli, 64 µg/mL (≈ 120 µM); in the experiment on Candida albicans it was 32 µg/mL (≈ 59.9 µM); in the experiment with Bacillus subtilis it was 64 µg/mL (≈ 120 µM); against Staphylococcus aureus [2], 64 µg/mL (≈ 120 µM).

For the compound `Cc1cc(=O)oc2cc(OCCCCCBr)cc(OCCCCCBr)c12`, the MIC in the experiment on Staphylococcus aureus [1] worked out at 128 µg/mL (≈ 261 µM); with Salmonella typhi, 256 µg/mL (≈ 522 µM); in the experiment on Saccharomyces cerevisiae, 256 µg/mL (≈ 522 µM); in the experiment on Proteus vulgaris, 256 µg/mL (≈ 522 µM); in the experiment on Micrococcus luteus it was 128 µg/mL (≈ 261 µM); with Shigella dysenteriae, 256 µg/mL (≈ 522 µM). Besides, the MIC stood at 128 µg/mL (≈ 261 µM) in the experiment on Aspergillus fumigatus; 512 µg/mL (≈ 1040 µM) in the experiment on Escherichia coli; 128 µg/mL (≈ 261 µM) with Candida albicans; 128 µg/mL (≈ 261 µM) against Bacillus subtilis; 256 µg/mL (≈ 522 µM) in the experiment with Staphylococcus aureus [2].

Take `Cc1cc(=O)oc2cc(OCCCCn3cncn3)ccc12.Cl`: the MIC came out at 2 µg/mL in the experiment on Staphylococcus aureus [1]; 16 µg/mL with Salmonella typhi; 4 µg/mL against Saccharomyces cerevisiae; 8 µg/mL against Proteus vulgaris; 2 µg/mL in the experiment on Micrococcus luteus; 16 µg/mL in the experiment on Shigella dysenteriae. For the same compound, the MIC against Aspergillus fumigatus turned out to be 8 µg/mL; in the experiment with Escherichia coli, 4 µg/mL; in the experiment with Candida albicans it was 2 µg/mL; against Bacillus subtilis, 2 µg/mL; in the experiment on Staphylococcus aureus [2], 8 µg/mL.

Take `Cc1cc(=O)oc2cc(OCc3ccc(CBr)cc3)ccc12`: the minimal inhibitory concentration (MIC) in the experiment with Staphylococcus aureus [1] is 256 µg/mL (≈ 713 µM); in the experiment with Salmonella typhi it was 512 µg/mL (≈ 1430 µM); against Saccharomyces cerevisiae it was 256 µg/mL (≈ 713 µM); in the experiment with Proteus vulgaris, 512 µg/mL (≈ 1430 µM); with Micrococcus luteus it was 256 µg/mL (≈ 713 µM); with Shigella dysenteriae, 512 µg/mL (≈ 1430 µM). The MIC with Aspergillus fumigatus came to 256 µg/mL (≈ 713 µM); against Escherichia coli, 512 µg/mL (≈ 1430 µM); in the experiment on Candida albicans it was 256 µg/mL (≈ 713 µM); in the experiment with Bacillus subtilis, 256 µg/mL (≈ 713 µM); in the experiment with Staphylococcus aureus [2], 512 µg/mL (≈ 1430 µM).

On to `Cc1cc(=O)oc2cc(OCCCCCn3cncn3)cc(OCCCCCn3cncn3)c12`, for which the MIC turned out to be 2 µg/mL (≈ 4.29 µM) in the experiment on Staphylococcus aureus [1]; 4 µg/mL (≈ 8.57 µM) in the experiment on Salmonella typhi; 4 µg/mL (≈ 8.57 µM) against Saccharomyces cerevisiae; 4 µg/mL (≈ 8.57 µM) in the experiment with Proteus vulgaris; 4 µg/mL (≈ 8.57 µM) with Micrococcus luteus; 4 µg/mL (≈ 8.57 µM) against Shigella dysenteriae. The MIC with Aspergillus fumigatus was determined as 32 µg/mL (≈ 68.6 µM); in the experiment with Escherichia coli, 8 µg/mL (≈ 17.1 µM); against Candida albicans it was 2 µg/mL (≈ 4.29 µM); in the experiment with Bacillus subtilis it was 4 µg/mL (≈ 8.57 µM); in the experiment with Staphylococcus aureus [2] it was 8 µg/mL (≈ 17.1 µM).

Regarding `Cc1cc(=O)oc2cc(OCCCCCCn3cncn3)cc(OCCCCCCn3cncn3)c12`, the MIC against Staphylococcus aureus [1] worked out at 8 µg/mL (≈ 16.2 µM); in the experiment with Salmonella typhi, 16 µg/mL (≈ 32.3 µM); in the experiment with Saccharomyces cerevisiae, 4 µg/mL (≈ 8.09 µM); against Proteus vulgaris it was 8 µg/mL (≈ 16.2 µM); against Micrococcus luteus, 8 µg/mL (≈ 16.2 µM); against Shigella dysenteriae, 8 µg/mL (≈ 16.2 µM). In addition, the MIC against Aspergillus fumigatus was 32 µg/mL (≈ 64.7 µM); against Escherichia coli, 8 µg/mL (≈ 16.2 µM); against Candida albicans, 4 µg/mL (≈ 8.09 µM); in the experiment with Bacillus subtilis, 4 µg/mL (≈ 8.09 µM); with Staphylococcus aureus [2], 16 µg/mL (≈ 32.3 µM).

Turning to `Cc1cc(=O)oc2cc(OCc3ccc(Cn4cncn4)cc3)ccc12.Cl`, the MIC with Staphylococcus aureus [1] turned out to be 8 µg/mL; in the experiment on Salmonella typhi, 16 µg/mL; with Saccharomyces cerevisiae, 16 µg/mL; in the experiment on Proteus vulgaris, 16 µg/mL; against Micrococcus luteus, 8 µg/mL; against Shigella dysenteriae, 16 µg/mL. Besides, the MIC in the experiment on Aspergillus fumigatus stood at 16 µg/mL; against Escherichia coli it was 16 µg/mL; with Candida albicans, 8 µg/mL; in the experiment with Bacillus subtilis it was 8 µg/mL; against Staphylococcus aureus [2] it was 16 µg/mL.

As for `Cc1cc(=O)oc2cc(OCCCCBr)ccc12`, the MIC against Staphylococcus aureus [1] amounted to 128 µg/mL (≈ 411 µM); against Salmonella typhi, 256 µg/mL (≈ 823 µM); in the experiment with Saccharomyces cerevisiae, 256 µg/mL (≈ 823 µM); against Proteus vulgaris it was 256 µg/mL (≈ 823 µM); in the experiment on Micrococcus luteus, 128 µg/mL (≈ 411 µM); against Shigella dysenteriae it was 512 µg/mL (≈ 1650 µM). Further, the MIC in the experiment with Aspergillus fumigatus worked out at 512 µg/mL (≈ 1650 µM); against Escherichia coli, 256 µg/mL (≈ 823 µM); with Candida albicans, 128 µg/mL (≈ 411 µM); in the experiment with Bacillus subtilis, 128 µg/mL (≈ 411 µM); against Staphylococcus aureus [2] it was 256 µg/mL (≈ 823 µM).

Regarding `Cc1cc(=O)oc2cc(OCCCCCCn3cncn3)ccc12`, the MIC came to 8 µg/mL (≈ 24.4 µM) against Staphylococcus aureus [1]; 32 µg/mL (≈ 97.7 µM) against Salmonella typhi; 32 µg/mL (≈ 97.7 µM) against Saccharomyces cerevisiae; 32 µg/mL (≈ 97.7 µM) against Proteus vulgaris; 8 µg/mL (≈ 24.4 µM) against Micrococcus luteus; 32 µg/mL (≈ 97.7 µM) in the experiment on Shigella dysenteriae. The MIC against Aspergillus fumigatus worked out at 32 µg/mL (≈ 97.7 µM); against Escherichia coli, 32 µg/mL (≈ 97.7 µM); against Candida albicans, 16 µg/mL (≈ 48.9 µM); against Bacillus subtilis, 8 µg/mL (≈ 24.4 µM); in the experiment on Staphylococcus aureus [2] it was 16 µg/mL (≈ 48.9 µM).

As for `Cc1cc(=O)oc2cc(OCCCCn3cncn3)cc(OCCCCn3cncn3)c12.Cl`, the MIC with Staphylococcus aureus [1] was 1 µg/mL; against Salmonella typhi, 1 µg/mL; in the experiment with Saccharomyces cerevisiae, 2 µg/mL; in the experiment with Proteus vulgaris, 2 µg/mL; in the experiment on Micrococcus luteus, 1 µg/mL; in the experiment on Shigella dysenteriae, 1 µg/mL. Further, the MIC against Aspergillus fumigatus was determined as 2 µg/mL; with Escherichia coli, 1 µg/mL; against Candida albicans it was 1 µg/mL; in the experiment with Bacillus subtilis, 1 µg/mL; against Staphylococcus aureus [2], 2 µg/mL.
